The test system of assay [1] is L1210. Kind of assay: Antitumor activity was determined against the ic implanted L1210 lymphoid leukemia in mice by range in survival days at 100 mg/kg (treatment of 1-5qd schedule) dosage; Range is 21-24. The assay is classed as functional, Mus musculus.
The subject of assay [2] is L1210. The assay is described as follows: Antitumor activity was determined against the ic implanted L1210 lymphoid leukemia in mice by percent increase in life span at 167 mg/kg (treatment of 1, 5, 9qd schedule) dosage. The assay is classed as functional, Mus musculus. Summed up:
(§1)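 DBA/2J mice, groups of 6 (26-32 g), got 1 × 10^5 L1210 cells ic on day 0. Dosing was ip starting 24 h later, as a sonicated solution or suspension in 0.9% NaCl with 0.5% Tween-80, over a wide dose range. Mice were followed daily until death. Median survival T/C was taken from survivors per NCI protocols, and ILS = (T/C − 1) × 100. Active range means doses giving ILS ≥25%; optimal dose means greatest ILS.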

The test system of assay [3] is P388. Kind of assay: Antitumor activity was determined against the ip implanted P388 leukemia in mice by percent increase in life span at 60 mg/kg (treatment of 1-5qd schedule) dosage. It counts as functional, Mus musculus. To be noted: route intraperitoneal. Summed up:
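DBA/2J mice, 23-33 g, in groups of 6, were inoculated ip with 1×10^6 P388 cells on day 0. Dosing was ip from 24 h on the stated schedules, in 0.9% NaCl with 0.5% Tween-80 (sonicated solution or suspension). Survival was followed daily until death or 45 days. Median T/C was calculated from survivors per NCI protocols, with ILS = (T/C − 1) × 100.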

Assay [4] has as its system P388. Kind of assay: Antitumor activity against ip implanted P388 leukemia in mice expressed as active dose range (1,5,9qd treatment schedule) required to produce increase in life span by >25% was determined; Range is 67-133. It counts as functional, Mus musculus. Summed up:
(§2)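 P388 leukemia: 1 × 10^6 cells were given ip on day 0 to DBA/2J mice, groups of 6 (23-33 g). Treatment was ip from 24 h after inoculation, vehicle 0.9% NaCl with 0.5% Tween-80. Mice were observed daily until death or 45 days. Median survival T/C was calculated from survivors per NCI protocols, and ILS = (T/C − 1) × 100. Active range means doses giving ILS ≥25%; optimal dose means greatest ILS.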

Assay [5] deals with P388. Kind of assay: Antitumor activity against ip implanted P388 leukemia in mice expressed as active dose range (1-5qd treatment schedule) required to produce increase in life span by >25% was determined; Range is 40-60. It counts as functional, Mus musculus. Summed up: as §2
Assay [6] relates to L1210. Kind of assay: Antitumor activity against the ic implanted L1210 lymphoid leukemia in mice expressed as optimal dose (1 qd treatment schedule) required to produce greatest increase in life span was determined.
In assay [7] the test system is L1210. Kind of assay: Antitumor activity was determined against the ip implanted L1210 leukemia in mice by range in survival days at 200 mg/kg (treatment of 1-5qd schedule) dosage; Range is 15-17. It counts as functional, Mus musculus. To be noted: route intraperitoneal. Summed up: (§3)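 DBA/2J mice, 23-28 g, in groups of 6, were inoculated ip with 1×10^6 L1210 cells on day 0. Dosing was ip starting 24 h later on the stated daily schedules. Conjugates were given as sonicated solutions and reference prodrugs as suspensions in 0.9% NaCl with 0.5% Tween-80. Mice were observed daily until death or 45 days. Median survival T/C was calculated from survivors per NCI protocols.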

Assay [8] relates to L1210. The assay is described as follows: Antitumor activity was determined against the ic implanted L1210 lymphoid leukemia in mice by range in survival days at 100 mg/kg (treatment of 1-9qd schedule) dosage; Range is 11-18. The assay is classed as functional, Mus musculus.
In assay [9] the test system is L1210. Kind of assay: Antitumor activity was determined against the ic implanted L1210 lymphoid leukemia in mice by change in […] at 300 mg/kg (treatment of 1-5qd schedule) dosage. The assay is classed as functional, Mus musculus. The method, boiled down: (§4)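 DBA/2J mice, 6 per group (wt 26-32 g), inoculated ic with 1×10^5 L1210 cells on day 0. Dosing ip began 24 h after inoculation, with a sonicated solution or suspension in 0.9% NaCl containing 0.5% Tween-80, given over a range of doses. Animals were followed daily until death. Body weight change, median survival T/C, and %ILS = (T/C − 1) × 100 were computed from survivors per NCI protocols.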

Assay [10] has as its system L1210. Kind of assay: Antitumor activity was determined against the ip implanted L1210 leukemia in mice by percent median survival rate (treated/control) at 200 mg/kg (treatment of 1-5qd schedule) dosage; 17.0/7.0. It counts as functional, Mus musculus. Conditions: route intraperitoneal. The method, boiled down: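 DBA/2J mice in groups of 6 (wt 23-28 g) were inoculated ip with 1×10^6 L1210 cells on day 0. Dosing was ip from 24 h, in 0.9% NaCl with 0.5% Tween-80 (conjugates sonicated), across a range of doses. Mice were observed daily until death or 45 days. Median T/C was computed from survivors per NCI protocols, and ILS = (T/C − 1)×100.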

Assay [11] has as its system L1210. The assay is described as follows: Antitumor activity against ic implanted L1210 lymphoid leukemia in mice expressed as active dose range (1-5qd treatment schedule) required to produce increase in life span by >25% was determined; Range is 50-300. The assay is classed as functional, Mus musculus. The method, boiled down: as §1
The subject of assay [12] is L1210. Kind of assay: Antitumor activity was determined against the ic implanted L1210 lymphoid leukemia in mice by percent increase in life span at 100 mg/kg (treatment of 1-9qd schedule) dosage. It counts as functional, Mus musculus. Summed up:
as §1

For assay [13], the system named is L1210. The assay is described as follows: Antitumor activity was determined against the ic implanted L1210 lymphoid leukemia in mice by median survival time at 100 mg/kg (treatment of 1-9qd schedule) dosage; 14/7.0.
For assay [14], the system named is L1210. The assay is described as follows: Antitumor activity was determined against the ip implanted L1210 leukemia in mice by range in survival days at 100 mg/kg (treatment of 1-5qd schedule) dosage; 18-32. It counts as functional, Mus musculus. Conditions: route intraperitoneal. The method, boiled down: as §3
For assay [15], the system named is L1210. The assay is described as follows: Antitumor activity was determined against the ip implanted L1210 leukemia in mice by percent median survival rate (treated/control) at 300 mg/kg (treatment of 1qd schedule) dosage; 20.5/6.5. It counts as functional, Mus musculus. Conditions: route intraperitoneal. The method, boiled down:
as §3

For assay [16], the system named is L1210. The assay is described as follows: Antitumor activity against the ic implanted L1210 lymphoid leukemia in mice (1,5,9qd treatment schedule) required to produce greatest increase in life span was determined. The assay is classed as functional, Mus musculus. Summed up:
as §1

For assay [17], the system named is L1210. Kind of assay: Antitumor activity was determined against the ic implanted L1210 lymphoid leukemia in mice by change in […] at 80 mg/kg (1-5qd treatment schedule) dosage. It counts as functional, Mus musculus. The method, boiled down: as §4
Assay [18] relates to L1210. The assay is described as follows: Antitumor activity was determined against the ic implanted L1210 lymphoid leukemia in mice by percent median survival rate (treated/control) at 300 mg/kg (1 qd treatment schedule) dosage; 21.0/7.0. The assay is classed as functional, Mus musculus.
Assay [19] relates to L1210. Kind of assay: Antitumor activity was determined against the ic implanted L1210 lymphoid leukemia in mice by percent median survival rate (treated/control) at 80 mg/kg (1-5qd treatment schedule) dosage; 22.0/8.0. It counts as functional, Mus musculus.
Assay [20] relates to L1210. The assay is described as follows: Antitumor activity was determined against the ic implanted L1210 lymphoid leukemia in mice by percent increase in life span at 80 mg/kg (1-5qd treatment schedule) dosage. The assay is classed as functional, Mus musculus. The method, boiled down:
as §1

Assay [21] has as its system P388. The assay is described as follows: Antitumor activity was determined against the ip implanted P388 leukemia in mice by percent median survival rate (treated/control) at 60 mg/kg (1-5qd treatment schedule) dosage; >45.0/11.0. It counts as functional, Mus musculus. Conditions: route intraperitoneal.

On to `CCCCCCCCCCCCCCCCOCC(COP(=O)(O)OP(=O)(O)OC[C@H]1O[C@@H](n2ccc(N)nc2=O)[C@@H](O)[C@@H]1O)OC(=O)CCCCCCCCCCCCCCC` (mixture of isomers), for which the Range in the assay on L1210 [1] turned out to be 21. The ILS in the assay with L1210 [2] is 200; in the assay on P388 [3], above 309. The Active dose range with P388 [4] was 67 mg/kg/day; with P388 [5], 40 mg/kg/day. In addition, the Optimal dose in the assay with L1210 [6] turned out to be 500 mg.
As to `Nc1ccn([C@@H]2O[C@H](CO)[C@@H](O)[C@@H]2O)c(=O)n1` [CYTARABINE], the Range in the assay on L1210 [7] was 15; in the assay with L1210 [8], 11. Also, in the assay on L1210 [9], the Weight change is given as -6.1. The median survival time with L1210 [10] turned out to be 17 days; with L1210 [13], 14 days. This compound registered an Active dose range in the assay with L1210 [11] of 50 mg/kg/day. In the assay with L1210 [12], this compound came in with an ILS of 100.
`CCCCCCCCCCCCCCCCCCOCC(COP(=O)(O)OP(=O)(O)OC[C@H]1O[C@@H](n2ccc(N)nc2=O)[C@@H](O)[C@@H]1O)OC(=O)CCCCCCCCCCCCCCC` (mixture of isomers) yielded a Range in the assay with L1210 [14] of 18.
As for `CCCCCCCCCCCCCCCC(=O)OC[C@H](COP(=O)(O)OP(=O)(O)OC[C@H]1O[C@@H](n2ccc(N)nc2=O)[C@@H](O)[C@@H]1O)OC(=O)CCCCCCCCCCCCCCC`, the median survival time in the assay on L1210 [15] stood at 20.5 days; with L1210 [18] it was 21 days; in the assay with L1210 [19], 22 days. Also, the Optimal dose in the assay with L1210 [16] is recorded as 133 mg. The same compound showed a Weight change with L1210 [17] of -5.24 g mouse-1. Also, the ILS with L1210 [20] was found to be 175. The compound further gave a T/C in the assay with P388 [21] above 45%.

Source of the values: ChEMBL document CHEMBL1123247, “Nucleoside conjugates. 7. Synthesis and antitumor activity of 1-beta-D-arabinofuranosylcytosine conjugates of ether lipids” (J Med Chem, 1986).
